According to PubChem BioAssay AID504382 (The Scripps Research Institute Molecular Screening Center, 2011):
The campaign covered roughly 2,500 compounds. About 460 (18%) were called active.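 The calls were made as follows: active = mean activation above a cutoff of low control average plus 3 SD from the earlier screen (cut at about 12% in these data); inactive = the rest.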 Only a sample is shown.

Test: IANBD-channel fluorescence artefacts in buffer – biochemical, artefact control for cardiac RTF calcium sensitizer project, confirmation (AID 504382)
Details: IANBD fluorescence interference counterscreen, EC20 Ca2+, at 7.2 µM, hits give high values, scaled: EC20 calcium 0, EC100 calcium 100
Method in brief: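 Also added: EC20 calcium, 0.472 mM; dosing: single nominal 7.2 µM compound dose, 0.7% DMSO final; timing: 15 min, 25 °C; detection: fluorescence intensity, excitation 480 nm, emission 540 nm; replicates: each compound tested in triplicate wells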

SMILES | fluorescence artifact activation
CC1C/C(=C/c2cccn2C)C(=O)/C(=C/c2cccn2C)C1 (configuration not stated) | 0.08% (inactive)
CCC(C)[C@H](NC(=O)N1CCC(C)CC1)C(=O)OC (some centres not stated) | -0.05% (inactive)
CCc1cc(C(=O)Nc2ccc(OC)nc2)sc1C | -0.03% (inactive)
COc1cc(N2CCCC2)c(OC)cc1/C=C(/C#N)c1cccc(Br)c1 | -0.03% (inactive)
CCCCOC(=O)Nc1nnc(C(C)C)s1 | 148% (active)
Cc1ccc(S(=O)(=O)Nc2ccccc2N(C)S(=O)(=O)c2ccc(C)cc2)cc1 | 2.27% (inactive)
COC1=C/C(=C/c2c(N)n3cc(C)sc3nc2=O)C=CC1=O | -0.03% (inactive)
COC(=O)c1ccc(NC(=O)c2cccc(OC)c2)cc1 | 0.1% (inactive)
CCC(CC)NC(=O)Nc1ccccc1C | 0.09% (inactive)
O=C(O)c1cccc(-c2ccc(/C=N/Nc3ccc([N+](=O)[O-])cc3)o2)c1 | 1.4% (inactive)
CCCN1C(=O)/C(=C/C=C2\N(CC)c3ccccc3C2(C)C)SC1=S | 0.48% (inactive)
CN(C)C(CNC(=O)c1cccc(S(=O)(=O)N(C)C)c1)c1ccccc1 (configuration not stated) | 4.02% (inactive)
CCc1ccc(Nc2n[n+](-c3ccccc3)c(-c3ccc(N(CC)CC)cc3)s2)cc1 | -0.01% (inactive)
O=C(Nc1ccccc1-c1ccccc1)c1ccc(Cl)c([N+](=O)[O-])c1 | 8.22% (inactive)
Cc1cc(C(=O)NNC(=S)Nc2ccccc2C)cs1 | 1.65% (inactive)
O=[n+]1c2c(n([O-])c3ccccc31)CCC2 | 8.78% (inactive)
Cc1ccc(/C=C2/NC(=O)N(Cc3ccccc3)C2=O)s1 | 0.01% (inactive)
COc1ccc(C2c3ccc(O)cc3Oc3ncn(Cc4ccccc4)c(=N)c32)cc1OC (configuration not stated) | 0.06% (inactive)
COc1cc(/C=C/C(=O)/C=C(O)/C=C/c2ccc(O)c(OC)c2)ccc1O | 110% (active)
O=C(NCc1ccccc1)C1(c2cccc(F)c2)CCCC1 | 0.26% (inactive)
COc1cccc(C2CC(c3ccccc3)n3ncnc3N2)c1 (configuration not stated) | 7.41% (inactive)
COc1cc(/C=N/NC(=O)c2cc(-c3ccccc3Cl)nc3ccccc23)cc(OC)c1O | 8.56% (inactive)
O=C(CCSc1nnc(-c2ccco2)o1)Nc1ccccc1 | 24.7% (active)
O=S(=O)(/N=C(/Nc1nc2ccccc2s1)c1ccccc1)c1ccc(F)cc1 | 0.13% (inactive)

SMILES | fluorescence artifact activation
CCN(CC)c1ccc2cc(C(C)=O)c(=O)oc2c1 | 0.03% (inactive)
CN1/C(=C\C(=O)c2ccco2)C(C)(C)c2ccccc21 | -0.02% (inactive)
Cc1nccc(-c2cccc(N/N=C(\C#N)C(=O)c3ccccc3)c2)n1 | -0.02% (inactive)
Cn1c(-c2ccc(C=O)s2)nc2c3ccccc3c3ccccc3c21 | 5.75% (inactive)
N#C/C(=C\c1ccc(-c2ccccc2C(=O)O)o1)c1nc2ccccc2[nH]1 | 1.15% (inactive)
Cc1ccc(N2C(=O)C3C(C(=O)c4ccccc4)=NN(c4ccccc4)C3C2=O)cc1 (configuration not stated) | 5.76% (inactive)
COC(=O)c1ccc(NC(=O)c2snnc2-c2ccccc2)cc1 | 1.82% (inactive)
CC(=O)c1ccc(C(=O)Nc2sc3c(c2C(N)=O)CCN(Cc2ccccc2)C3)cc1 | -0.06% (inactive)
CC1=NN(C(=O)c2ccccc2-n2cccc2)C(O)(C(F)(F)F)C1 (configuration not stated) | 0.1% (inactive)
COc1ccc(CN=C2NC(=O)CC(C(=O)Nc3ccc(F)cc3)S2)cc1 (configuration not stated) | 1.74% (inactive)
Fc1ccc(CN2CCCN(C(=S)Nc3ccc(F)cc3)CC2)cc1 | 17.4% (active)
CCOc1ccccc1N(CC(=O)Nc1ccc(OC)c(OC)c1)S(=O)(=O)c1ccccc1 | 0.04% (inactive)
C#CCN1c2ccccc2Sc2cccnc21 | 0.15% (inactive)
CC(C)c1ccc(/C=C2\Oc3c(ccc(O)c3CN3CCN(C)CC3)C2=O)cc1 | -0.06% (inactive)
Cc1ccc(N=Cc2sc(O)c3ccccc23)c(C)c1 | 0.06% (inactive)
Oc1[nH]c2ccccc2c1N=Nc1ccccc1 | 11.6% (inactive)
N#C/C(=C/c1ccc(N2CCCCC2)o1)C(=O)Nc1ccc(Cl)cc1 | 36.7% (active)
Cc1cccc(C)c1-n1c(C)nn(-c2ncc(C(F)(F)F)cc2Cl)c1=O | 0.09% (inactive)
CCN1C(=O)/C(=C\C=C2/C=CC=CN2CC)SC1=S | 104% (active)
O=C1/C(=C/c2cccs2)N=C(c2cccs2)N1Nc1ccccc1 | 4.3% (inactive)
CCOC(=O)c1ccc(N2C(=O)C3C(C2=O)C(C(=O)c2ccc(Cl)cc2)N2CCCC32)cc1 (configuration not stated) | 1.5% (inactive)
CN(C)CCCN1C(=O)c2cccc3c([N+](=O)[O-])ccc(c23)C1=O | 14.2% (active)
Cc1ccc(OCc2ccc(C(=O)O)o2)cc1C | -0.09% (inactive)
